Reference: the RNAGym collection of RNA variant scans (doi:10.1126/science.aae0568)
This sample holds only a part of the variants without activity.

B1: tRNA (parent)
chain: GUUCCGUUGGCGUAAUGGUAACGCGUCUCCCUCCUAAGGAGAAGACUGCGGGUUCGAGUCCCGUACGGAACG

Variants of: B1
Assay: yeast fitness relative to wild type (ratio to wild type); higher = fitter; tRNA-Arg(CCU), competitive growth, 37 C, YPD
Method in brief: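 Variants of the tRNA-Arg(CCU) gene were chemically synthesised with a 3% per-site mutation rate across 69 sites and placed at the native genomic locus in Saccharomyces cerevisiae. Six parallel replicates of the pooled strains were competed in YPD at 37°C for 24 hours, and gene amplicons from the start and end populations were read by 100-nucleotide paired-end sequencing. Darwinian fitness relative to wild type was derived from changes in genotype frequencies. Genotypes required ≥ 100 starting reads, and estimates < 0.5 were set to 0.5.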

Row | Variant | yeast fitness
1 | G23C G25C C55G | ≤ 0.5
2 | C5G C11A A14G G25C C29G C66U | ≤ 0.5
3 | U26A G58C A65G | 0.611
4 | G9C A15U C31U U35C G51C G56A C62G | ≤ 0.5
5 | U16G A43U G50C | 0.576
6 | A43U C60G | 0.655
7 | C11U A37C G56A | ≤ 0.5
8 | C5A C34U | 0.786
9 | G25U A36U G56C A65C C66U | ≤ 0.5
10 | U28A G63C | 0.624
11 | C4G A21C G23C A36U | 0.635
12 | U26A A40C C66A | ≤ 0.5
13 | C5G C34A A36C A42G | ≤ 0.5
14 | C22G U28C | 0.853
15 | A20G G68A | 0.917
16 | U2C C4U U47A | 0.525
17 | U28C G38A A40C A45G G48A | ≤ 0.5
18 | G6C G23C C31G | ≤ 0.5
19 | U2C C22U A69C | 0.511
20 | C5G G18A C22U | ≤ 0.5
21 | U26A G50A | 0.875
22 | C30U A45G G48C G58C U59A | 0.548
23 | C11A C34G | ≤ 0.5
24 | C5G C27U | 0.651

Row | Variant | yeast fitness
25 | A45U U53G G67A | ≤ 0.5
26 | C31U G44A A45U | 0.893
27 | A42G C61A | 0.553
28 | C5A C33U C46A | ≤ 0.5
29 | U3A C31U U35G C62U | ≤ 0.5
30 | C4A A14G G63A | ≤ 0.5
31 | U19G A37G | 0.76
32 | C11U G23A C33G A69C | ≤ 0.5
33 | C29G U35A G58C C66U | ≤ 0.5
34 | C4A U13C U28A C34G | ≤ 0.5
35 | G25A G44C G52A C62G A69G | ≤ 0.5
36 | G23A U35C | 0.572
37 | A42C G51A A70C | 0.578
38 | A43G C60U C62U A70C | ≤ 0.5
39 | A15G C29U A43C A69U | 0.536
40 | C4G C34G G67A | ≤ 0.5
41 | A20U C31U A57U | 0.567
42 | U2A U3G C29G C30G C46G | 0.612
43 | C60A U64C | 0.718
44 | G6C C11G C27U A42G C66U | 0.552
45 | G6A A21U C62U | ≤ 0.5
46 | U3A A37C C61A | ≤ 0.5
47 | C29G C49A A70G | ≤ 0.5
48 | C5U A15C | 0.763

Row | Variant | yeast fitness
49 | A14U A45C A69U | 0.592
50 | A20C C34A A37G C62U C66U | 0.554
51 | A20C C29G C62A | ≤ 0.5
52 | G9C G48A | 0.705
53 | G10A C27G G63C | ≤ 0.5
54 | G17A C55U C62U | ≤ 0.5
55 | A20G C24A C29G A37U G39A U47C | ≤ 0.5
56 | A37C U47C G51A G67A | ≤ 0.5
57 | U13G G44A A57U | 0.617
58 | C29G G44A | 0.593
59 | U13A C24U G51C | 0.542
60 | C4U G63A | 0.894
61 | U7G U16G C61U | ≤ 0.5
62 | A15C G58A C61G C62G | ≤ 0.5
63 | A20C C30U G51C C55G A57U C66U | ≤ 0.5
64 | C4A G6C C22U G51C C62A | ≤ 0.5
65 | U16A U32C C34U | ≤ 0.5
66 | A42G A57G | 0.768
67 | U16C A21U C30U C34G A36C | ≤ 0.5
68 | G10C C46A G68C | 0.57
69 | A15U U53C | 0.71
70 | C4U G38C C61U C66U | ≤ 0.5
71 | G10A C22U G56C | 0.566
72 | U3A C4G A42G | ≤ 0.5

Row | Variant | yeast fitness
73 | U3G U26A C29A C34A G38A G67C | 0.712
74 | A45G G48C G56A | 0.968
75 | C11G A14G A20U C27G C29U C62U | ≤ 0.5
76 | C5U U7C C24A C61U | ≤ 0.5
77 | A37C G68C | 0.764
78 | G23C A36U U53C | 0.553
79 | U2A C11G C30A G44U A57G | ≤ 0.5
80 | U16A C31A C33G G38A C66U | ≤ 0.5
81 | U13C G52C U53A C55G A69U | ≤ 0.5
82 | C30U C34G U53C A69C | ≤ 0.5
83 | C11U A37U G38A | ≤ 0.5
84 | U26C C30G C61U | ≤ 0.5
85 | U7G U26C A42U C46U | 0.581
86 | U2A C5A C66U | ≤ 0.5
87 | C11A A43U C66U | ≤ 0.5
88 | U7G C30A A69C | 0.798
89 | A14C G25C | 0.583
90 | C11G A21U C24G G51A G68A | ≤ 0.5
91 | U3G A37G | 0.724
92 | G17A G18C | 0.63
93 | G17C G56A | 0.709
94 | A21G C22U A57G | 0.614
95 | A14U A43U | 0.721
96 | C5U C11G C24U A42C A65C A70U | ≤ 0.5

Row | Variant | yeast fitness
97 | U28G C29A C66U | ≤ 0.5
98 | G18C C31G A42G G67A | ≤ 0.5
99 | A14U A45G | 0.67
100 | U7A A15G G18A | 0.669
101 | G18C C55U | 0.532
102 | C24A C27U A40U G44C A57U G67C | ≤ 0.5
103 | U3A C31U A40C A70G | ≤ 0.5
104 | A14G C22A C29U G56C G58C C66U | ≤ 0.5
105 | U19G C22U A37G C66U A69U | 0.61
106 | G12A A21G G44A C46U A69C | 0.507
107 | G9A A21G C33A C62U G63C A70C | ≤ 0.5
108 | C62G G63C | 0.588
109 | A36C G58A | 0.618
110 | U3A C4A A21U G56C G58A | ≤ 0.5
111 | G12A C27U A36C A42U C46U | ≤ 0.5
112 | C11U U19A | 0.992
113 | U3C G10A G23A C62G G67A | ≤ 0.5
114 | U7C U53A G56C G63A | ≤ 0.5
115 | A45U C46U U53C | 0.574
116 | C31G U47G | 0.667
117 | C4G C5A C27A C34A A42U | ≤ 0.5
118 | A15U A20G C27A C29A U47G C60G | ≤ 0.5
119 | A21C U28G A43C G52C G67U | ≤ 0.5
120 | C46A A57C C60A | ≤ 0.5

Row | Variant | yeast fitness
121 | A15U C24U A37G U54C C66A | ≤ 0.5
122 | A37G G44A A65C | 0.561
123 | U2G A21G C49U | 0.708
124 | A15G G67U | 0.662
125 | A15G C31A G41C G56A G58C | ≤ 0.5
126 | A21U C22U U26C | ≤ 0.5
127 | U8C C22A U53A | ≤ 0.5
128 | C4A C5U C24G A45U | 0.649
129 | C22A G23A A37G A69U | ≤ 0.5
130 | U7A A40U A45G C46U | ≤ 0.5
131 | C22G C24U G44C | 0.59
132 | G17A G41C A43G G58C | ≤ 0.5
133 | C5G C29A U53C C62A G67A | ≤ 0.5
134 | U59A C62G G67A | ≤ 0.5
135 | C24G C30U U32A A45G C62U | ≤ 0.5
136 | A40U A70U | 0.99
137 | G10C C29G U53A | ≤ 0.5
138 | U19C C46A A57C A70C | ≤ 0.5
139 | G9A G10C G17A G25A | ≤ 0.5
140 | C4G C5U A20U G39C A40G A70U | ≤ 0.5
141 | C24G A36C C55U | ≤ 0.5
142 | U3A G9C A20G A40G U64C | ≤ 0.5
143 | A20U C61G | 0.712
144 | C11G C62U G63A | ≤ 0.5

Row | Variant | yeast fitness
145 | A15U U26A A37G U64A | ≤ 0.5
146 | U8A G18C G25C A57U C60U C61A | ≤ 0.5
147 | A21C C46G C49G | 0.655
148 | U54C C55U | 0.72
149 | C46G C49A G67C | ≤ 0.5
150 | A15G U47A | 0.916
151 | C27A C55G | 0.646
152 | G17C U47G C66U G67A A69U | ≤ 0.5
153 | U16A A37G | 0.79
154 | A14C G18C A65U G68C | ≤ 0.5
155 | C4G A15U A40C | ≤ 0.5
156 | U8C C66A | 0.687
157 | U13A C29U C31U G50C | 0.508
158 | U2G G9C A20G A42C C46G C49U C66U A69C | ≤ 0.5
159 | A14G G52C | 0.577
160 | U28A A40G A65U C66U | ≤ 0.5
161 | U2C G56C | 0.727
162 | A21C C30U U32G U53C G67A | ≤ 0.5
163 | C11G C62G | 0.642
164 | A43G A45U C46U | 0.604
165 | A21C A36C U47A C62G | ≤ 0.5
166 | U3C G39A A57U C62G | ≤ 0.5
167 | U7G C11G C34U G41A U64A | ≤ 0.5
